# Experiments:
# [1] = Solubility of the compound in aqueous phosphate buffer at pH 7.4; format: physicochemical
# Summary of the method: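 Solubility was measured in aqueous phosphate buffer at pH 7.4.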
# [2] = tested on: Kidney; experiment: Inhibition of 8-Br-cAMP-induced renal cystogenesis in mouse embryonic kidney organ culture model after 5 days by inverted microscopic analysis; format: functional, tissue-based; settings: 120 h
# [3] = Metabolic stability of the compound in rat liver microsomes assessed as disappearance of compound after 30 mins by LC/MS analysis in presence of NADPH; format: ADME, Microsome; settings: read-out: Drug metabolism
# Summary of the method: (§1)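 Compound at 5 µM was incubated with rat liver microsomes (1 mg protein/mL) in 100 mM potassium phosphate at 37 °C, with 0 or 1 mM NADPH. Samples were chilled, extracted with ethyl acetate, dried and taken up in mobile phase. Analysis was reverse-phase C18 LC/MS on a 5–95% acetonitrile gradient with negative ion detection.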
# [4] = target: Cystic fibrosis transmembrane conductance regulator (Homo sapiens, UniProt P13569); experiment: Inhibition of human wild-type CFTR expressed in FRT cells coexpressing YFP-H148Q assessed as inhibition of cAMP agonist-induced iodide influx after 45 mins by fluorescence plate-reader analysis; format: functional, cell-based
# Sequence of Cystic fibrosis transmembrane conductance regulator (P13569 whole entry): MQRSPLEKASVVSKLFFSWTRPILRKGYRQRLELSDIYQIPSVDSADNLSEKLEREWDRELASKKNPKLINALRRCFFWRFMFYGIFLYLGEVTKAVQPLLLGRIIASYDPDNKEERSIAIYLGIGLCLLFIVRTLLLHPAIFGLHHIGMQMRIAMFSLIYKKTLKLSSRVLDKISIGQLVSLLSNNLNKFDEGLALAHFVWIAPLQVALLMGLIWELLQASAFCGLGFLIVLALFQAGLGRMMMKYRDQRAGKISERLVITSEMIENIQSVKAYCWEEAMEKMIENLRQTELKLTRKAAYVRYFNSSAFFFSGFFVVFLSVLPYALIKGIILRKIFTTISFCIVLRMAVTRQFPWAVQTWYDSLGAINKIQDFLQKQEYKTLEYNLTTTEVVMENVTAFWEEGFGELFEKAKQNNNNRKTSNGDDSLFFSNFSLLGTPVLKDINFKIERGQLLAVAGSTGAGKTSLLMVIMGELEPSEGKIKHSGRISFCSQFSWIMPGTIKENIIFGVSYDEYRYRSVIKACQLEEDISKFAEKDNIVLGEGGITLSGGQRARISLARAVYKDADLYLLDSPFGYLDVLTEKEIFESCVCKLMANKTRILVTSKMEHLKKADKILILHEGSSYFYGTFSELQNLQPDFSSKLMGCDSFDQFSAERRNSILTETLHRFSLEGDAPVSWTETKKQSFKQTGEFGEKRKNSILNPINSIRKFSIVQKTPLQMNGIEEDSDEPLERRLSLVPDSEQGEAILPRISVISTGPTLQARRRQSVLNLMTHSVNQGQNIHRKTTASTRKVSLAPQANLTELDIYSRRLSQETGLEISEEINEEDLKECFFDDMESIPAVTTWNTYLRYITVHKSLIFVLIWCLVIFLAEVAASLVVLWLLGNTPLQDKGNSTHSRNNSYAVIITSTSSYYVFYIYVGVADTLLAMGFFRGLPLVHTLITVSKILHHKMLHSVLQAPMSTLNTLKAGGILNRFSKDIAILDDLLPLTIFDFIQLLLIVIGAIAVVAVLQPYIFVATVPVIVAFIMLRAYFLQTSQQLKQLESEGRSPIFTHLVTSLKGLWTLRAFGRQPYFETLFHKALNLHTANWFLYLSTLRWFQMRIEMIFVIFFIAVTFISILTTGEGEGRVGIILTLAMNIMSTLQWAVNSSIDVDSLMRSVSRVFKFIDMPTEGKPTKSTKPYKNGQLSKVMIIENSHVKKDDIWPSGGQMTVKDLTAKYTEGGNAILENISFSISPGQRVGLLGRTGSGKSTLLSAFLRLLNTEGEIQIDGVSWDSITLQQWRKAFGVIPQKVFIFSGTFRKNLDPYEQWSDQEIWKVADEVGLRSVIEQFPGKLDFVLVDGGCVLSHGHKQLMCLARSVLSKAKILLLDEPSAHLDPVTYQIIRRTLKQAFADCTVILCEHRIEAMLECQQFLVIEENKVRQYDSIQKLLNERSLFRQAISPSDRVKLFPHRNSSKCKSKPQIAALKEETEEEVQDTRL
# [5] = Solubility of the compound in albumin free saline; format: physicochemical; settings: buffer
# [6] = tested on: Liver microsomes; experiment: Metabolic stability of the compound in rat liver microsomes assessed as disappearance of compound after 30 mins by LC/MS analysis in absence of NADPH; format: ADME, Microsome; settings: 0.5 h; summary of the method: as §1
SMILES,IC50 [4],further results
Cn1c(=O)c2c(-c3ccccc3)n3c(c2n(C)c1=O)C(c1ccc(Br)o1)Oc1ccc(C(=O)O)cc1-3 (configuration not stated),,solubility [1]: 17 µM; IC50 [2]: 100 nM; metabolised at 0.5 h [3]: < 5%
Cn1c(=O)c2c(-c3ccccc3)n3c(c2n(C)c1=O)C(c1cc2ccccc2o1)Nc1ccccc1-3 (configuration not stated),Not Active,
Cc1ccc(C2Nc3ccccc3-n3c(-c4ccccc4)c4c(=O)n(C)c(=O)n(C)c4c32)o1 (configuration not stated),,solubility [5]: < 2 µM; Stability [6]: Stable; metabolised at 0.5 h [3]: 60%
Cc1ccc(C2c3c4c(c(-c5ccccc5)n3-c3ccccc3N2S(C)(=O)=O)c(=O)n(C)c(=O)n4C)o1 (configuration not stated),Not Active,
Cn1c(=O)c2c(-c3ccccc3)n3c(c2n(C)c1=O)C(c1ccc(-c2ccccc2)o1)Nc1ccccc1-3 (configuration not stated),Not Active,
Cn1c(=O)c2c(-c3ccccc3)n3c(c2n(C)c1=O)C(c1ccc(CO)o1)Nc1ccccc1-3 (configuration not stated),Not Active,
Cc1ccc(C2c3c4c(c(-c5ccccc5)n3-c3ccccc3N2C(=O)CCl)c(=O)n(C)c(=O)n4C)o1 (configuration not stated),Not Active,
CC(=O)N1c2ccccc2-n2c(-c3ccccc3)c3c(=O)n(C)c(=O)n(C)c3c2C1c1ccc(C)o1 (configuration not stated),Not Active,

# Source: ChEMBL document CHEMBL1828512, “Potent, metabolically stable benzopyrimido-pyrrolo-oxazine-dione (BPO) CFTR inhibitors for polycystic kidney disease” (J Med Chem, 2011)
